# From ChEMBL document CHEMBL1139141, “Structure-based design of benzylamino-acridine compounds as G-quadruplex DNA telomere targeting agents” (Bioorg Med Chem Lett, 2007)
# pEC50, pIC50: −log10 of the molar value.
# Legend:
# Homo sapiens = organism: Homo sapiens; assay: Effect on human G-quadruplex DNA stability by FRET assay
# Method in brief: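 Oligonucleotide F21T (21-mer d[GGG(TTAGGG)3], donor–acceptor end-labelled) annealed at 400 nM in 50 mM KCl, 10 mM cacodylic acid pH 7.4 (92° 2 min, cooled over 4 h); 200 nM final with ligand 0.10–10.00 µM. Fluorescence read at 0.5° steps, 30–100° at 1°/min, excitation 450–495, detection 515–545 nm; ΔTm from melting, triplicate.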
# DU-145 = assay: Growth inhibition of human DU145 cells by SRB assay; assay type: functional, cell-based
# [1] = target: Telomerase reverse transcriptase (Homo sapiens, UniProt O14746); assay: Inhibition of human telomerase by TRAP assay
# Sequence of Telomerase reverse transcriptase (O14746 whole entry): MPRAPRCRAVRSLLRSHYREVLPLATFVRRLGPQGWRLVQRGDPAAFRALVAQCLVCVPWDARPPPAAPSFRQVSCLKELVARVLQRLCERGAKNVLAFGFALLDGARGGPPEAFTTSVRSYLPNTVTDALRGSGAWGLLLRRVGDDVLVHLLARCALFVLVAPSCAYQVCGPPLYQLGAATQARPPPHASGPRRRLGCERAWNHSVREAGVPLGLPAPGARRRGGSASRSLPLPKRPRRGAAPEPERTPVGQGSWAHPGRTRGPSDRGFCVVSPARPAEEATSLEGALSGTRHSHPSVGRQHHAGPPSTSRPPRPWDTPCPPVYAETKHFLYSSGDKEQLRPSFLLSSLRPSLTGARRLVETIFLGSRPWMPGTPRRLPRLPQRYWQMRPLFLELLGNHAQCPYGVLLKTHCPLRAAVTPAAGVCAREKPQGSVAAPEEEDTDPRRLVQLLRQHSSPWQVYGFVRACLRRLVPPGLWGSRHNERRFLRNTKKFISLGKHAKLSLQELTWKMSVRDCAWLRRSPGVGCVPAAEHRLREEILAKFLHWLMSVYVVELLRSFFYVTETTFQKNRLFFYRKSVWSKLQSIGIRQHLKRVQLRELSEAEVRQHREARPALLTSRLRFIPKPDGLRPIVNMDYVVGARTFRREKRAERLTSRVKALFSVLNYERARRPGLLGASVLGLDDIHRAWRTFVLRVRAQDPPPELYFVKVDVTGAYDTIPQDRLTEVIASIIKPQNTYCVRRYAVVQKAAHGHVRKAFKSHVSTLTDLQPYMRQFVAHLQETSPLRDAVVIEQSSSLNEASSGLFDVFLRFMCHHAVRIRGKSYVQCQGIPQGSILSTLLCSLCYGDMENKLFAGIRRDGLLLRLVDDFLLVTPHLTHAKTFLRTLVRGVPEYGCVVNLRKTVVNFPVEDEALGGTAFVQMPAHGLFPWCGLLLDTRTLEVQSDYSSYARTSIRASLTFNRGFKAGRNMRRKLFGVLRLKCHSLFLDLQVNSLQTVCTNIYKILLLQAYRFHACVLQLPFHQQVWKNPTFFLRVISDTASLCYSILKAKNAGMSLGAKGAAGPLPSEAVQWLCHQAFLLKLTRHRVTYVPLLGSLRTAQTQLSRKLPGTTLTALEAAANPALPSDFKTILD
# Method in brief: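 Modified TRAP using A2780 ovarian carcinoma cell extract (1 µg protein) in 20 mM Tris-HCl pH 8.3, 68 mM KCl, 1.5 mM MgCl2, 1 mM EGTA, 0.05% Tween 20, 125 µM dNTPs, TS primer; 10 min at 30° with or without drug, heat-inactivated, then ACX primer PCR, 33 cycles. SYBR Green-stained PAGE products quantified by fluorescence; telEC50, triplicate.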
# A549 = assay: Growth inhibition of human A549 cells by SRB assay; assay type: functional, cell-based
# MCF7 = assay: Growth inhibition of human MCF7 cells by SRB assay; assay type: functional, cell-based
SMILES,ΔTm (Homo sapiens) [°C],pIC50 (DU-145),pEC50 [1],pIC50 (A549),pIC50 (MCF7)
COc1cc(CNc2c3ccc(NC(=O)CCN4CCCCC4)cc3nc3cc(NC(=O)CCN4CCCCC4)ccc23)cc(OC)c1,30,6.33,6.36,6.43,6.70
O=C(CCN1CCCC1)Nc1ccc2c(NCc3cc(C(F)(F)F)cc(C(F)(F)F)c3)c3ccc(NC(=O)CCN4CCCC4)cc3nc2c1,27.5,5.58,6.07,5.20,5.97
O=C(CCN1CCCC1)Nc1ccc2c(NCc3cc(F)cc(C(F)(F)F)c3)c3ccc(NC(=O)CCN4CCCC4)cc3nc2c1,30.5,5.60,6.62,5.70,6.00
O=C(CCN1CCCCC1)Nc1ccc2c(NCc3ccc(F)c(F)c3)c3ccc(NC(=O)CCN4CCCCC4)cc3nc2c1,26.5,5.65,6.06,5.92,6.28
Cc1cccc(CNc2c3ccc(NC(=O)CCN4CCC(C)CC4)cc3nc3cc(NC(=O)CCN4CCC(C)CC4)ccc23)c1,24,6.20,6.41,6.24,6.24

# Second part, the compound after the results:
ΔTm (Homo sapiens) [°C],pIC50 (DU-145),pEC50 [1],pIC50 (A549),pIC50 (MCF7),SMILES
31,6.11,6.64,6.30,6.34,Cc1cccc(CNc2c3ccc(NC(=O)CCN4CCCCC4)cc3nc3cc(NC(=O)CCN4CCCCC4)ccc23)c1
29.5,5.01,7.52,5.68,5.65,O=C(CCN1CCCC1)Nc1ccc2c(NCc3ccc(F)c(F)c3)c3ccc(NC(=O)CCN4CCCC4)cc3nc2c1
28,5.64,6.92,5.62,5.60,CN(C)c1ccc(Nc2c3ccc(NC(=O)CCN4CCCC4)cc3nc3cc(NC(=O)CCN4CCCC4)ccc23)cc1
29.5,5.00,6.00,5.92,5.52,Cc1cccc(CNc2c3ccc(NC(=O)CCN4CCCC4)cc3nc3cc(NC(=O)CCN4CCCC4)ccc23)c1
21,5.59,6.44,5.70,6.27,CN(C)c1ccc(Nc2c3ccc(NC(=O)CCN4CCCCC4)cc3nc3cc(NC(=O)CCN4CCCCC4)ccc23)cc1
32.5,4.98,6.46,5.34,5.43,COc1cc(CNc2c3ccc(NC(=O)CCN4CCCC4)cc3nc3cc(NC(=O)CCN4CCCC4)ccc23)cc(OC)c1
